Source: ChEMBL document CHEMBL4387755 (Bioorg Med Chem, 2019)

Legend:
Type in all cases: functional, cell-based
[1] = target: T1, Melatonin receptor type 1A (Homo sapiens, UniProt P48039); test: Agonist activity at MT1 receptor (unknown origin) expressed in HEK293 cells at 0.5 mM by Fluo-8 dye-based calcium assay relative to control
How it was run: (§1)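 HEK293 cells grown at 37 °C, 5% CO2 in DMEM with 10% FBS and G418 (400 μg/mL). Seeded at 4 × 10⁴/well on Matrigel-coated plates and grown 24 h. Loaded with Fluo-8 calcium dye for 1 h. Compounds were dissolved in DMSO and diluted in HBSS, then added automatically. Fluorescence was read at room temperature (ex 485 nm, em 525 nm, cut-off 515 nm). Agonistic rate was measured at 0.5 mM.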

[2] = target: T2, Melatonin receptor type 1B (Homo sapiens) (UniProt P49286); test: Agonist activity at MT2 receptor (unknown origin) expressed in HEK293 cells at 0.5 mM by Fluo-8 dye-based calcium assay relative to control; how it was run: as §1
T2 sequence (whole entry): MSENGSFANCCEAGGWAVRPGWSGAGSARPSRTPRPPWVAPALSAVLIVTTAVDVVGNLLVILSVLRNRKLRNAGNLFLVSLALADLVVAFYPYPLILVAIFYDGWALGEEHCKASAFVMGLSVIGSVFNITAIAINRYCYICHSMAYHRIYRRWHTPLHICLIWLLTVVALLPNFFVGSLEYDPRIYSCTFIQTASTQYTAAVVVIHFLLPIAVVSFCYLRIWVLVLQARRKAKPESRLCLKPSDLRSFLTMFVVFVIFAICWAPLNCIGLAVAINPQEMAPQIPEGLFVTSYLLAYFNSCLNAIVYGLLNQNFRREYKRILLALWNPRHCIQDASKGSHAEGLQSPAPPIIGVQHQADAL

[3] = target: T1, Melatonin receptor type 1A; test: Agonist activity at MT1 receptor (unknown origin) expressed in HEK293 cells by Fluo-8 dye-based calcium assay
[4] = target: T3, Melatonin receptor type 1B (Homo sapiens, UniProt P49286); test: Agonist activity at MT2 receptor (unknown origin) expressed in HEK293 cells by Fluo-8 dye-based calcium assay
T3 sequence (P49286 whole entry): T2 sequence (whole entry)

T1 sequence (P48039 whole entry): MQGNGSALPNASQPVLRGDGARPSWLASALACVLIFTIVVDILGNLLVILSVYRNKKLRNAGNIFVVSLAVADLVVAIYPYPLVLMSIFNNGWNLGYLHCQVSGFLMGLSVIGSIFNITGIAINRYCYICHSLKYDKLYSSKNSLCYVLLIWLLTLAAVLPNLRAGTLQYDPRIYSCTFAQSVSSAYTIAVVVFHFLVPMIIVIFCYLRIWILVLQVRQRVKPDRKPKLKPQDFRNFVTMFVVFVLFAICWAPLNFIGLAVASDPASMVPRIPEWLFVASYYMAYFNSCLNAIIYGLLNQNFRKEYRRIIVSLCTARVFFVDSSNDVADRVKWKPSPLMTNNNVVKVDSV

SMILES	Activity [1]	Activity [2]	EC50 [3]	EC50 [4]
CCOCc1ccc(O)c(Cc2ccc(O)c(Cc3ccc(O)cc3)c2)c1	-5.7%	-10.4%		
Oc1ccc(Cc2ccc(O)c(Cc3ccccc3)c2)cc1	-8.6%	-6.6%		
Oc1ccc(Cc2ccc(O)c(Cc3ccc(O)cc3)c2)cc1	46.5%	134%		
OC[C@H]1O[C@@H](Oc2ccc(Sc3ccc(O)cc3)cc2)[C@H](O)[C@@H](O)[C@@H]1O	-2.3%	-2.2%		
CCOCc1ccc(O)c(Cc2ccc(O)c(COCC)c2)c1	-11.2%	5.3%		
Oc1ccc(Cc2ccc(O)c(Cc3ccccc3Cc3ccccc3)c2)cc1	-2.3%	-6.7%		
Oc1ccc(Oc2ccc(O)cc2)cc1	45.9%	67.1%		
Oc1ccc(Cc2cc(Sc3ccc(O)cc3)ccc2O)cc1	31.3%	48.4%		
Oc1ccc(COCc2ccc(O)c(Cc3ccc(O)cc3)c2)cc1	25.1%	59.4%		
Oc1ccc(Cc2ccc(O)cc2)cc1	80.3%	103%	237 µM	244 µM
Oc1ccc(Cc2cc(Oc3ccc(O)cc3)ccc2O)cc1	37.1%	51.2%		
CCOCc1cc(Cc2ccc(O)cc2)c(O)c(Cc2ccc(O)c(Cc3ccc(O)cc3)c2)c1	-5.3%	29.5%		
CC(=O)OC[C@H]1O[C@@H](Oc2ccc(Sc3ccc(O)cc3)cc2)[C@H](OC(C)=O)[C@@H](OC(C)=O)[C@@H]1OC(C)=O	0.3%	8.5%		
Oc1ccc(COc2ccc(Cc3ccc(O)cc3)cc2)cc1	-5.6%	15.3%		
CN(c1ccc(O)cc1)c1ccc(O)cc1	-9.5%	44.7%		
Oc1ccc(Sc2ccc(O)cc2)cc1	44.6%	94.1%		
CCOCc1ccc(O)c(Cc2ccc(O)cc2)c1	3.3%	38.3%		
CC(=O)OC[C@H]1O[C@@H](Oc2ccc(Sc3ccc(O[C@@H]4O[C@H](COC(C)=O)[C@@H](OC(C)=O)[C@H](OC(C)=O)[C@H]4OC(C)=O)cc3)cc2)[C@H](OC(C)=O)[C@@H](OC(C)=O)[C@@H]1OC(C)=O	-0.4%	-3.6%		
CCOCc1cc(Cc2ccc(O)cc2)ccc1O	37%	117%		
